Compound activity (PubChem)
Rows were chosen to be rich in hits. Some 2.3% of all compounds tested hit in one or more screens of this group.
CRFBP-R2 agonist = agonists of CRF-BP/CRF-R2 complex, primary screen, cell-based, HEK293, calcium dye fluorescence, uHTS; CRF-binding protein / CRF receptor 2 complex (human); calcium dye fluorescence (FLIPR); percent of saturating CRF peptide response; activation, % at 13.2 µM; 0.46% of 350,000 active; AID 588473, 2011;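 active = activation of at least 50%, plus an integration ratio under a set limit after plate pattern correction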
CRFBP-R2 block = antagonists of CRF-BP/CRF-R2 complex, primary screen, cell-based, HEK293, calcium dye fluorescence, uHTS. 0.59% of 350,000 active. inhibition, % at 11.8 µM. CRF-induced calcium fluorescence. AID 588475, 2011;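 active = inhibition of the ligand-induced calcium signal above about 50% at the single tested concentration, limit read from the data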
Rpn11 block = Rpn11 (PSMD14) deubiquitinase inhibitors, primary screen, biochemical, fluorescence polarization, uHTS; AID 588493, 2011; 0.59% of 360,000 active; 26S proteasome non-ATPase regulatory subunit 14 (Homo sapiens), O00487; human 26S proteasome, Ub4-pepOG fluorescence polarization; 20S core pre-blocked with epoxomicin; calls only at 20 µM;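 active = inhibition at 20 µM, scaled to each plate's controls, above about 33%, limit read from the data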
Target sequence (O00487 whole entry, looked up): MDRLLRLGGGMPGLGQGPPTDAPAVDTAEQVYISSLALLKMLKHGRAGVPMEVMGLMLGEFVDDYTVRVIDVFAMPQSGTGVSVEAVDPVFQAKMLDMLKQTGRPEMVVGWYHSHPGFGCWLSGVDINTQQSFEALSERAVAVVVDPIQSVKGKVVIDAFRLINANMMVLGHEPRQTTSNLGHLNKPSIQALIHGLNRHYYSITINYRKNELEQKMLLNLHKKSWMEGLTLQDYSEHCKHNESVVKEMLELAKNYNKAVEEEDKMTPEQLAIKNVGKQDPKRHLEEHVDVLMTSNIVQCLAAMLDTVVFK
HNF4A DNA FP = change in binding of human HNF4A to DNA, primary screen, biochemical, fluorescence polarization, FITC-DNA; AID 1224865, 2016; activity change, % at 10 µM; Hepatocyte nuclear factor 4-alpha (Homo sapiens), P41235; 0.3% of 360,000 active; 1 h; in the data active = activity change above about 30%, passing the limit was not always enough
TPT1 inhibitor = Candida albicans TPT1 enzyme inhibitors, primary screen, biochemical, fluorescence polarization. tRNA 2'-phosphotransferase TPT1 (Candida albicans SC5314). recombinant caTPT1, FP RNA substrate dephosphorylation. inhibition, % at 5 µM. 0.81% of 300,000 active. AID 1962, 2009;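 active = inhibition above the mean of all tested compounds plus 3 SD, set per screening campaign, cut at about 24% in these data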
CSN inh = inhibitors of CSN-mediated cullin deneddylation, primary screen, biochemical, fluorescence polarization, uHTS; COP9 signalosome complex subunit 5 (Homo sapiens), Q92905; Purified CSN, SCF-Nedd8-OG deneddylation; inhibition, % at 12.5 µM; 0.38% of 360,000 active; AID 651999, 2013;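 active = pattern-corrected inhibition above about 35%, with an unprinted fluorescence ratio check between 0.5 and 1.5, limit read from the data, passing the limit was not always enough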
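Assay system: purified human Csn5 enzyme expressed in HEK293T cells; measure: % inhibition; also added: SCFSkp2-Nedd8OG substrate at 10 nM final; technique: fluorescence polarization; times: reaction 90 min, room temperature; medium: Tris buffer pH 7.5, NaCl, DTT, Tween-20, trehalose, ovalbumin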
A number is an active result; i = inactive; nt = not tested or not shown; + = active, no number.

SMILES	CRFBP-R2 agonist	CRFBP-R2 block	Rpn11 block	HNF4A DNA FP	TPT1 inhibitor	CSN inh
O=C(CCN1C(=O)C2CC=CCC2C1=O)NC1CCCCC1 (stereo not given)	i	i	i	i	i	i
CC(Oc1ccc(Cl)cc1Cl)C(=O)Nc1ccncc1 (stereo not given)	i	i	i	i	i	48.0
Cc1ccc(NC(=O)CSC2=C(C#N)C(c3ccco3)CC(=O)N2)cc1 (stereo not given)	i	109	i	i	i	i
C/C=C/C(=O)Nc1cccc(C2=NOC3(C2)C[C@@H](C(N)=O)N(C(=O)c2cc([N+](=O)[O-])cc([N+](=O)[O-])c2C)C3)c1 (stereo not given in full)	232.2	i	i	i	i	i
Cc1c(CCOC(=O)C23CC4(C)CC(C)(CC(C)(C4)C2)C3)sc[n+]1CC(=O)c1ccccc1	i	i	i	80.9	i	i
CCN(CC)C(=S)Sc1c(-c2ccccc2)c2cc(Cl)ccc2[nH]c1=O	71	i	i	i	i	i
COc1cc(/C=N/Nc2snc(SC)c2C#N)ccc1O	i	i	i	i	i	i
Cc1cc(C)n2nc(NCc3ccccc3)nc2n1	i	i	i	i	i	i
CO/N=C\Cc1oc(=O)c(NC(=O)c2ccccc2)cc1C(=O)OC	i	i	i	i	i	i
O=c1c2c(-c3ccco3)csc2nc(SCc2cn3cccnc3n2)n1-c1ccccc1	i	i	i	i	i	46
NC(=O)CC(NC(=O)Cc1cccc2ccccc12)c1ccc(NC2CCCC2)c([N+](=O)[O-])c1 (stereo not given)	i	i	i	i	nt	i
O=C(Nc1ccc(SC(F)F)cc1)c1ccc2c(=O)n3c(nc2c1)CCC3	74	i	i	i	nt	i
O=C1CC(c2ccccc2)CN1S(=O)(=O)c1ccccc1 (stereo not given)	i	65	i	i	i	i
CC(C)(C)OC(=O)[C@H](Cc1ccccc1)NC(=O)c1nc[nH]c1C(=O)N[C@@H](Cc1ccccc1)C(=O)OC(C)(C)C	i	i	i	i	i	i
Cc1cccc(OCC(=O)Nc2ccc3c(c2)nc(CCN2CCCCC2)n3C)c1	i	i	i	i	i	i
CN(CC(=O)Nc1ccccc1C(F)(F)F)C(=O)c1cccc(-n2cccc2)c1	i	i	i	i	i	i
CCOC(=O)C1=NN(C(=O)c2ccccc2)C(O)(c2ccc(C)cc2)C1 (stereo not given)	104.8	i	i	i	i	i
O=C1/C(=C/c2ccncc2)SC(=S)N1Cc1ccccc1	i	i	i	i	i	i
Cc1nnc(SCC(=O)N(C)Cc2ccccc2)[nH]c1=O	i	88.0	i	i	i	i
CN1\C(=C/C=C/C=C/C=[N+](C)C)C(C)(C)c2ccccc21	i	i	nt	102	nt	i
CCN(c1ccccc1)S(=O)(=O)c1ccc(NC(=O)c2ccco2)cc1	i	77	i	i	i	i
Cn1c(CCNC(=O)c2ccco2)nc2ccccc21	i	i	i	i	i	i
Cc1cc(Br)ccc1NC(=O)CNC(=O)Cn1ncc(Cl)c(Cl)c1=O	i	86.8	i	i	i	i
CCn1cc(C(=O)O)c(=O)c2cc(F)c(N3CCN(C(=S)Nc4ccccc4OC)CC3)cc21	i	i	i	i	i	i
N#C/C(=C\c1cc(Cl)c(OCc2ccc(Cl)cc2)c(Cl)c1)C(N)=O	nt	nt	nt	nt	i	nt
SMILES	CRFBP-R2 agonist	CRFBP-R2 block	Rpn11 block	HNF4A DNA FP	TPT1 inhibitor	CSN inh
Cc1cc(C(=O)COC(=O)c2cc(Cl)c(O)c(Cl)c2)c(C)n1C	i	i	i	i	nt	41.8
Cc1[nH]c2ccc(C(=O)N3CCN(c4ccccn4)CC3)cc2c1C	i	i	i	103	i	i
O=C(Nc1cccc(S(=O)(=O)N2CCCC2)c1)c1ccc2c(c1)OCO2	i	i	i	i	i	i
COc1ccc(C2=NN(C(=O)CN3CCCCC3)C(c3ccc(OC)cc3)C2)cc1 (stereo not given)	i	i	i	i	i	i
COc1ccc(N2CC(C)Cn3c2nc2c3c(=O)n(Cc3ccccc3)c(=O)n2C)c(OC)c1 (stereo not given)	i	i	i	i	i	i
O=C(Nc1ccc2c(c1)OCO2)C1CCN(C(=O)c2ccc([N+](=O)[O-])cc2)CC1	i	i	i	i	i	i
Cc1cc(O)c(C2(O)C(=O)Nc3cc(Br)ccc32)cc1C (stereo not given)	i	121	i	i	i	i
CCOCc1nnc(NC(=O)c2cc(OC)c(OC)c(OC)c2)s1	i	i	i	i	i	i
CN(C)CC/C=C1/c2ccccc2COc2ccccc21	nt	nt	nt	nt	i	nt
O=[N+]([O-])/C(C(Cl)=C(Cl)Cl)=C(/NC1CC1)Sc1ccccc1	i	56	i	i	i	i
Cn1cccc1C(C#N)(CC#N)c1cccc(F)c1C#N (stereo not given)	i	i	i	i	i	101
CC(=O)Nc1ccc(S(=O)(=O)N2CCC(c3nnc(-c4ccc(C)cc4)o3)CC2)cc1	i	77	i	i	i	i
CCCCCCCC(=O)OCC(O)CO (stereo not given)	i	i	i	i	i	i
Cc1cc(N)c(C)c([N+](=O)[O-])c1C	i	i	i	i	i	i
COc1ccc(CC(=O)N/N=C(\C)c2ccc(Br)s2)cc1	i	83	i	i	i	i
O=C(c1ccc(NS(=O)(=O)c2cccc([N+](=O)[O-])c2)cc1)N1CCCCCC1	i	115	i	i	i	i
O=C(/C=C/c1cccc(O)c1)c1cccnc1	i	i	i	i	i	i
CC1(C)c2[nH]c3ccccc3c2C[C@@H]2C(=O)N(Cc3ccccc3)C(=O)N21	i	i	i	i	i	i
CN(C)CCNc1ccc(CO)c2sc3ccc(O)cc3c(=O)c12	i	i	i	35.6	nt	i
Cc1cc(C)cc(NC(=O)/C=C/c2ccc([N+](=O)[O-])s2)c1	i	i	i	i	i	i
CC(=O)c1c(C)nc2ccccc2c1N	i	i	i	i	i	i
CC1CCC(NC(=O)CCN2C(=O)C3CC=CCC3C2=O)CC1 (stereo not given)	i	106	i	i	nt	i
CC1(C)CC(=O)C2=C(C1)N(Cc1ccco1)C(=O)C2(NC(=O)c1cccnc1)C(F)(F)F (stereo not given)	i	i	i	i	i	i
C/C(=N/OC(=O)c1c(-c2c(Cl)cccc2Cl)noc1C)c1cnccn1	i	i	i	i	i	i
Cc1ccc(C)n1-c1cccc(C(=O)O)c1	nt	nt	nt	nt	51	nt
O=C(/C=C/c1ccc(Cl)cc1)NC1CCS(=O)(=O)C1 (stereo not given)	i	i	i	i	i	i
